The subject of one assay is Enterococcus faecium. Briefly: Antibacterial activity against Enterococcus faecium. It is filed as functional, organism-based.
The test system of assay [1] is C-33-A. Briefly: Antiproliferative activity against HPV-negative human C-33-A cells assessed as inhibition of cell growth incubated for 48 hrs by WST-1 assay. It is filed as functional, cell-based. The method, boiled down:
(§1)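 CaSki cells (RPMI 1640) and C33A cells (DMEM), passage <10, kept at 37 °C in 5% CO2. Cells were seeded at 1000–3000 per well to reach 50% confluency, then treated 48 h with serial dilutions from 200 to 2 μM in DMSO (N = 3). WST-1 was read after 2 h at 450/600 nm. Absorbances were normalized and EC50 came from nonlinear regression.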
On the technique in general: Formazan colour is commonly taken as a measure of viable cells.

The test system of the next assay is Pseudomonas aeruginosa. Briefly: Antibacterial activity against Pseudomonas aeruginosa. The class given is functional, organism-based.
A further assay relates to Enterobacter sp. Briefly: Antibacterial activity against Enterobacter sp. It is filed as functional, organism-based.
A further assay relates to Klebsiella pneumoniae. Briefly: Antibacterial activity against Klebsiella pneumoniae. The class given is functional, organism-based.
In assay [2] the test system is Ca-Ski. Kind of assay: Antiproliferative activity against HPV-positive human Ca-Ski cells assessed as inhibition of cell growth incubated for 48 hrs by WST-1 assay. The class given is functional, cell-based. The method, boiled down:
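CaSki cells were grown in RPMI 1640 with 10% FBS, kept below passage 10, at 37 °C and 5% CO2. They were seeded at 1000–3000 cells/well (about 50% confluence) and treated with 12 serial dilutions from 200 to 2 μM in DMSO (N = 3), with DMSO and 50 μM etoposide controls. After 48 h, 2 h WST-1 was read at 450/600 nm, normalized, and fitted by nonlinear regression.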

In the next assay the test system is Acinetobacter baumannii. Briefly: Antibacterial activity against Acinetobacter baumannii. The class given is functional, organism-based.
The subject of the next assay is Human orthopneumovirus. Briefly: Antiviral activity against human respiratory syncytial virus. The class given is functional, organism-based.
Assay [3] can be described thus: Selectivity ratio of EC50 for antiproliferative activity against HPV-positive human Ca-Ski cells to EC50 for antiproliferative activity against HPV-negative human C-33-A cells. The class given is functional. Summed up:
as §1

The next assay concerns Candida. Briefly: Antifungal activity against Candida. It is filed as functional, organism-based.
For a further assay, the system named is Staphylococcus aureus. Briefly: Antibacterial activity against Staphylococcus aureus. The class given is functional, organism-based.
Assay [4] relates to Mycobacterium tuberculosis. Briefly: Antibacterial activity against Mycobacterium tuberculosis. The class given is functional, organism-based.
Assay [5] has as its system Ca-Ski. Briefly: Antiproliferative activity against HPV-positive human Ca-Ski cells assessed as inhibition of cell growth at 50 uM incubated for 48 hrs by WST-1 assay. It is filed as functional, cell-based.
Assay [6] relates to C-33-A. Briefly: Antiproliferative activity against HPV-negative human C-33-A cells assessed as inhibition of cell growth at 50 uM incubated for 48 hrs by WST-1 assay. It is filed as functional, cell-based. The method, boiled down:
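C33A cells in DMEM, seeded at 1000–3000 per well and exposed to 50 μM etoposide as the positive control alongside a DMSO negative control (N = 3). Proliferation was read by WST-1 after 48 h treatment plus 2 h reagent incubation, at 450/600 nm. End-point absorbances were normalized.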

pEC50: −log10 of the molar value. The source made the active and inactive calls. No cut-off for these calls is given here.

`COc1cc(C)c(O)c2c1C=CC(C)(CC/C=C(\C)CCCC(C)(C)OC(C)=O)O2` (stereo not drawn): the result with Enterococcus faecium, with Pseudomonas aeruginosa, in the assay with Enterobacter sp., with Klebsiella pneumoniae, with Acinetobacter baumannii and with Human orthopneumovirus was inactive. Further, the outcome (in the assay on Candida; in the assay with Staphylococcus aureus; in assay [4]) was inactive. Also, the pEC50 is 7.40 in the assay on C-33-A [1] and 4.70 in the assay on Ca-Ski [2]. Moreover, the “Ratio EC50” value in [3] was 500.

`COc1cc([C@@H]2c3cc4c(cc3[C@@H](O[C@@H]3O[C@@H]5CO[C@@H](C)O[C@H]5[C@H](O)[C@H]3O)[C@H]3COC(=O)[C@H]23)OCO4)cc(OC)c1O`: the result with Ca-Ski [5] and in the assay on C-33-A [6] was Active.

Turning to `COc1cc(C)c(O)c2c1C=CC(C)(CC/C=C(\C)CCCC(C)(C)O)O2` (stereo not drawn), the result in the assay with Enterococcus faecium, with Pseudomonas aeruginosa, in the assay on Enterobacter sp., in the assay on Klebsiella pneumoniae, in the assay on Acinetobacter baumannii and with Human orthopneumovirus was inactive. Also, the outcome (in the assay with Candida; in the assay on Staphylococcus aureus; in assay [4]) was inactive. Besides, the negative logarithm of the EC50 (pEC50) with C-33-A [1] was 4.42; in the assay with Ca-Ski [2], 4.39.

Consider `CC(=O)Oc1cc(C)c(O)c2c1C=CC(C)(CC/C=C(\C)CCC=C(C)C)O2` (stereo not drawn), for which the result in the assay on Enterococcus faecium, in the assay with Pseudomonas aeruginosa, in the assay with Enterobacter sp., in the assay on Klebsiella pneumoniae, in the assay on Acinetobacter baumannii and in the assay with Human orthopneumovirus was inactive. The outcome (with Candida; with Staphylococcus aureus; in assay [4]) was inactive. Also, the pEC50 with C-33-A [1] is 4.85; in the assay on Ca-Ski [2], 4.60.

`CC(C)=CCC/C(C)=C/CCC1(C)C=Cc2c(C=O)c(O)c(C)c(O)c2O1` (stereo not drawn): the result in the assay on Enterococcus faecium, with Pseudomonas aeruginosa, in the assay on Enterobacter sp., in the assay with Klebsiella pneumoniae, in the assay with Acinetobacter baumannii and in the assay with Human orthopneumovirus was inactive. For the same compound, the outcome (with Candida; in the assay with Staphylococcus aureus; in assay [4]) was inactive. Besides, the negative-log EC50 (pEC50) in the assay on C-33-A [1] is 4.24; with Ca-Ski [2], 4.34.

With `CC(C)=CCC/C(C)=C/CC/C(C)=C/Cc1c(O)c(O)c(C)c(O)c1C=O`, the outcome in the assay with Enterococcus faecium, with Pseudomonas aeruginosa, with Enterobacter sp., with Klebsiella pneumoniae, with Acinetobacter baumannii and in the assay on Human orthopneumovirus was inactive. Also, the result (with Candida; in the assay with Staphylococcus aureus; in [4]) was inactive. Besides, the pEC50 is 4.85 in the assay on C-33-A [1] and 4.64 in the assay on Ca-Ski [2].

Usually pEC50 stands for the EC50 on a negative log10 scale, so that one unit is a factor of ten.

Values taken from ChEMBL document CHEMBL5226372, “Tuaimenals B-H, Merosesquiterpenes from the Irish Deep-Sea Soft Coral Duva florida with Bioactivity against Cervical Cancer Cell Lines” (J Nat Prod, 2023).
